From PubChem
Yeast tox: Compounds toxic to wild-type S. cerevisiae growth | A595 turbidity, 16 h | growth inhibition, % at 25 µM (by protocol) | 30,000 compounds, 0.3% hits;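 active = mutant and wild-type yeast strains alike exhibit over 30% growth inhibition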;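 also: 0% = untreated cell controls and 100% = YPD media blanks without cells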
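system = S. cerevisiae wild-type or eIF2Bepsilon-R284H mutant strain | buffer or medium = YPD medium | dosing = one dose, 25 µM compound, 0.2% DMSO | schedule = 16 h at 30 °C | measured by = A595 turbidity | evaluation = growth inhibition (%) versus cell controls and blanks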
eIF2B yeast act: modulators of yeast eIF2B activity | inhibition, % at 25 µM (by protocol) | S. cerevisiae eIF2B-epsilon R284H, GCN4-lacZ luminescence | 27,000 compounds, 0.91% hits;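 active = mutant luminescence inhibited past about 50% while wild type luminescence and mutant growth stay under set limits, limit read from the data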
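Times: 16 h growth with compound at 30 °C, 90 min Beta-Glo step; Assay system: yeast eIF2B-epsilon R284H mutant carrying GCN4–beta-galactosidase fusion; Measure: % inhibition of reporter signal and growth versus controls; Dosing: one concentration, 25 µM, 0.25% DMSO; Buffer or medium: YPD yeast growth medium; Measured by: Beta-Glo luminescence plus absorbance at 595 nm.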
Active calls of the source: *; nt = no result given. Rows were chosen to be rich in hits. Some 1.1% of all compounds tested hit in one or more screens of this group.

SMILES	Yeast tox	eIF2B yeast act
CCC(=O)Nc1ccc(S(=O)(=O)Nc2cccc(C)c2)cc1OC	nt	-31
CCn1c(NCc2ccccc2Cl)nc2ccccc21	5	19
CC(C)(Oc1ccc(Cl)cc1)C(=O)NCc1ccco1	29	22
CC(C)(C)C(=O)Cn1c(=N)n(Cc2ccccc2Cl)c2ccccc21	3	nt
O=c1c(Cl)c(NCCCO)cnn1-c1nc2ccccc2[nH]1	29	56*
O=C(COc1cccc(NC(=O)c2ccco2)c1)c1ccccc1	8	nt
COc1cccc(-c2nc(NCc3ccco3)c3ccccc3n2)c1O	12	22
Nc1nnc(SC2CC(=O)N(c3ccccc3)C2=O)s1 (stereo unspecified)	62*	4
O=C(OCCN1CCOCC1)c1cccs1	-11	-8
O=C(c1ccc(Cl)c(S(=O)(=O)N2CCOCC2)c1)N1CCN(Cc2ccccc2)CC1	nt	-41
S=C(Nc1ccc2c(c1)OCO2)NC1CCN(Cc2ccccc2)CC1	5	nt
COc1ccccc1NC(=O)CN(c1ccc(C)cc1)S(=O)(=O)c1c(C)n[nH]c1C	21	19
N#CC1=C(SCC(=O)c2ccc(Cl)cc2)NC2=C(C(=O)CCC2)C1c1ccco1 (stereo unspecified)	5	51*
N/C(Cc1ccc(Cl)cc1)=N\OC(=O)c1ccccc1	71*	0
Cc1cc(C)c(NC(=O)CSc2nnc(Cc3cccn3C)n2-c2ccc(F)cc2)c(C)c1	3	60*
Cc1ccc(CC(=O)Nc2ccccc2N2CCOCC2)cc1C	10	nt
Cc1cc(C)nc(N(C#N)CCOc2ccccc2)n1	-8	-17
CCOC(=O)Cn1c2ccc(OC)cc2c2nc3ccccc3nc21	-6	33
COc1ccc2c(c1)CCc1c(C(=O)N3CC4(C)CC3CC(C)(C)C4)noc1-2 (stereo unspecified)	-3	71*
CCCCCC(=O)Nc1ccc(N2CCN(C(=O)CCC)CC2)cc1	-4	5
Clc1ccc2c(c1)C(N1CCNCC1)Cc1ccccc1S2 (stereo unspecified)	86*	41
CCCCN(C)CCCNC(=O)c1ccc(N2CCCC2=O)cc1	-2	6
Clc1ccc(-c2nn3c(-c4cccc(Cl)c4)nnc3s2)cc1	-36	3
CCC(=O)Nc1c2c(nn1-c1ccc(C)cc1C)CSC2	8	52*
CC[N+](CC)(CC)C/C(N)=N/O	-2	-13
SMILES	Yeast tox	eIF2B yeast act
Cc1ccc(-c2c(C)n([O-])c3c([n+]2=O)CCCC3)o1	10	5
CCOc1ccc(-c2nnn(CC#N)n2)cc1OC	4	-4
CCn1c(=O)n(CC)c2cc(S(=O)(=O)Nc3cc(C)cc(C)c3C#N)ccc21	17	nt
CCC(=O)Nc1ccc(Nc2ccccc2)cc1	8	4
CCCCCC(=O)N(O)C1CC(=O)N(c2ccccc2)C1=O (stereo unspecified)	38*	47
CC(C)(Oc1ccc(Cl)cc1)C(=O)Nc1ccncc1	76*	nt
Cc1cc(C)n(C(=O)c2ccc(NC(=O)CC(C)C)cc2)n1	0	50*
COc1ccc(C2=CC(c3ccc(Cl)cc3)n3cnnc3N2)cc1OC (stereo unspecified)	2	21
O=c1c2ccccc2c(C=NCCc2ccccc2)c(O)n1Cc1ccccc1	18	-12
O=C(NC1CCCC1)c1ccc(S(=O)(=O)N2CCOCC2)cc1	19	nt
O=C(CN(C(=O)CNC(=O)c1ccco1)c1ccc(Cl)c(Cl)c1)NC1CCCCC1	nt	19
CCOC(=O)C1=C(Cn2cnc3ccccc32)NC(=O)NC1c1ccc(OC)cc1 (stereo unspecified)	23	nt
COC(=O)c1cc(O)c(OCc2ccccc2)c(O)c1	-11	70*
COc1ccc(S(=O)(=O)CCC(=O)N2c3ccccc3CC2C)cc1 (stereo unspecified)	-4	56*
Cc1cc(NC(=O)CCCC(=O)NCc2cccs2)no1	-2	24
CCOC(=O)COc1ccc(S(=O)(=O)NCc2ccco2)cc1	-9	53*
Nc1ccccc1N1CCN(C(=O)c2ccccc2)CC1	9	10
O=c1[nH]ncc(NCCCO)c1Cl	11	18
Cc1ccc(-n2nc(C)c3c2OC(N)=C(C#N)C3c2ccccc2F)cc1 (stereo unspecified)	-2	24
COc1ccccc1Nc1nc(C)cc(C)c1C(N)=O	-12	52*
CCN1CCN(c2cc(-c3ccccc3)nc3cc(-c4cccc(F)c4)nn23)CC1	nt	53*
Fc1cccc(Nc2cc(-n3cccn3)ncn2)c1	-6	19
O=C(NC(Cc1ccccc1)C(=O)OCC(=O)N1CCc2ccccc21)c1ccco1 (stereo unspecified)	-19	52*
Cc1cccc(C(=O)Nc2cccc(C(=O)N3CCOCC3)c2)c1	4	22
